Measured values taken from ChEMBL document CHEMBL4138255, “Discovery of a Slow Tight Binding LPA1 Antagonist (ONO-0300302) for the Treatment of Benign Prostatic Hyperplasia” (ACS Med Chem Lett, 2017).
Calls of active or inactive are those of the source. No cut-off for these calls is given here.

Assays:
[1] = target: T1, Lysophosphatidic acid receptor 1 (Homo sapiens, UniProt Q92633); experiment: Antagonist activity at recombinant human LPA1 expressed in CHO cells assessed as reduction in LPA-induced intracellular calcium level pretreated followed by LPA addition by Fura-2-AM dye based fluorescence assay; assay type: functional, cell-based
T1 sequence (Q92633 whole entry): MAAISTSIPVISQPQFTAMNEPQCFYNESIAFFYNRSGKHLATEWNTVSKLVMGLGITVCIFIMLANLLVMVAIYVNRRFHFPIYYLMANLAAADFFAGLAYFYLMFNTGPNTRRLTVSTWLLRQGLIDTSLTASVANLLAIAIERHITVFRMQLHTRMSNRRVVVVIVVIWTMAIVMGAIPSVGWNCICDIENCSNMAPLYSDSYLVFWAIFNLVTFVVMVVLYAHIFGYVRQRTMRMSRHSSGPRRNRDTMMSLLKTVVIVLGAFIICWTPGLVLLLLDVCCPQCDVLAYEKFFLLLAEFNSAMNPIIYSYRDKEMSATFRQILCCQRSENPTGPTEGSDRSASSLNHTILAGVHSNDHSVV
Method in brief: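 LPA-induced Ca²⁺ mobilization in CHO cells stably expressing the LPA1 receptor, with 10 min incubation. IC50 was obtained by nonlinear regression of 4-point dose–response curves, with 95% confidence intervals.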

[2] = Half life in rat microsomes in presence of NADPH; assay type: ADME, Microsome
[3] = Half life in human microsomes in presence of NADPH; assay type: ADME, Microsome
[4] = Total clearance in rat at 1 mg/kg, iv; assay type: ADME, organism-based; conditions: in vivo
Canis familiaris [5] = experiment: Inhibition of LPA-induced increase of intraurethral pressure in dog at 1 to 3 mg/kg, po measured up to 24 hrs; assay type: functional, organism-based; conditions: Canis lupus familiaris
Method in brief: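 Conscious dogs were dosed orally at 1 or 3 mg/kg. LPA (300 μg/kg i.v.) was injected at 0.5, 1, 2, 4, 6, 9, 12 and 24 h, and intraurethral pressure was measured in conscious animals. Response was expressed as % of each dog's predose (0 h) IUP.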

Rattus norvegicus [6] = experiment: Inhibition of LPA-induced increase of intraurethral pressure in rat at 3 mg/kg, po measured at 18 hrs relative to control; assay type: functional
Method in brief: (§1)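 Conscious rats were given compound or vehicle (20% STPG) orally, 3 mg/kg. At 1, 3, 6, 9, 12, 18 or 24 h, LPA (300 μg/kg) was injected i.v. and intraurethral pressure was measured under short-term anesthesia. Inhibition was calculated versus vehicle. ID50 was determined from oral dose–response at 1 h.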

Canis familiaris [7] = experiment: Inhibition of LPA-induced increase of intraurethral pressure in dog at 1 mg/kg, po measured after 24 hrs relative to control; assay type: functional; conditions: Canis lupus familiaris
[8] = target: T1, Lysophosphatidic acid receptor 1; experiment: Binding affinity to recombinant human LPA1 expressed in CHO cell membranes measured after 0.5 hrs by scintillation counting method; conditions: for Bmax: tested as the 3H-labelled form
[9] = target: T1, Lysophosphatidic acid receptor 1; experiment: Binding affinity to recombinant human LPA1 expressed in CHO cell membranes measured after 1 hr by scintillation counting method; conditions: for Bmax: tested as the 3H-labelled form
[10] = target: T1, Lysophosphatidic acid receptor 1; experiment: Binding affinity to recombinant human LPA1 expressed in CHO cell membranes measured after 2 hrs by scintillation counting method; conditions: for Bmax: tested as the 3H-labelled form
[11] = target: T1, Lysophosphatidic acid receptor 1; experiment: Binding affinity to recombinant human LPA1 expressed in CHO cell membranes measured after 4 hrs by scintillation counting method; conditions: for Bmax: tested as the 3H-labelled form
[12] = target: T1, Lysophosphatidic acid receptor 1; experiment: Binding affinity to recombinant human LPA1 expressed in CHO cell membranes measured after 2 hrs at 4 degC by scintillation counting method
[13] = target: T1, Lysophosphatidic acid receptor 1; experiment: Binding affinity to recombinant human LPA1 expressed in CHO cell membranes measured after 2 hrs at room temperature by scintillation counting method
[14] = target: T1, Lysophosphatidic acid receptor 1; experiment: Binding affinity to recombinant human LPA1 expressed in CHO cell membranes measured after 2 hrs at 37 degC by scintillation counting method
[15] = target: T1, Lysophosphatidic acid receptor 1; experiment: Antagonist activity at recombinant human LPA1 expressed in CHO cell […] pretreated for 24 hrs prior to Fura-2-AM dye addition for 1 hr followed by LPA stimulation measured after 3 mins by fluorescence assay; assay type: functional, cell-based
Method in brief: (§2)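 Ca²⁺ mobilization in CHO cells stably expressing LPA1. Compound was added at cell seeding and incubated 24 h, and was held at the same concentration through Ca²⁺-indicator loading and LPA stimulation. In the wash-out variant, compound was removed before LPA stimulation. IC50 was obtained with 95% confidence intervals.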

[16] = target: T1, Lysophosphatidic acid receptor 1; experiment: Antagonist activity at recombinant human LPA1 expressed in CHO cell […] pretreated for 24 hrs prior to Fura-2-AM dye addition for 1 hr followed by compound washout and subsequent LPA stimulation measured after 3 mins by fluorescence assay; assay type: functional, cell-based; method in brief: as §2
Rattus norvegicus [17] = experiment: Inhibition of LPA-induced increase of intraurethral pressure in rat at 3 mg/kg, po measured after 6 hrs relative to control; assay type: functional; method in brief: as §1
Rattus norvegicus [18] = experiment: Inhibition of LPA-induced increase of intraurethral pressure in rat at 3 mg/kg, po measured after 3 hrs relative to control; assay type: functional; method in brief: as §1
Rattus norvegicus [19] = experiment: Inhibition of LPA-induced increase of intraurethral pressure in po dosed rat measured after 1 hr; assay type: functional; conditions: for ED50: read-out: ID50 (the source's name); method in brief: as §1
[20] = target: Lysophosphatidic acid receptor 1 (Rattus norvegicus) (UniProt P61794); experiment: Antagonist activity at LPA1 in CD(SD)IGS rat urethra assessed as inhibition of LPA-induced urethra contraction at 1 uM pretreated for 30 mins followed by LPA addition; assay type: functional
Chain of Lysophosphatidic acid receptor 1 (Rattus norvegicus) (P61794 whole entry): as the sequence (Q92633 whole entry) above, with I4A, I8S, P22Q, H40Y, I61V, E193D, N194H, I269V, S331N, T335N counted along it
Method in brief: (§3)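 Isolated rat urethra. Contraction to 10 μM LPA was recorded as 100% control. Medium was exchanged, then 1 μM test compound was added for 30 min and contraction to 10 μM LPA recorded. Tissue was washed with compound-free medium three times every 10 min before each LPA re-challenge, two wash-out rounds. Expressed as % inhibition, mean ± SD, n = 3.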

[21] = target: Lysophosphatidic acid receptor 1 (Rattus norvegicus) (UniProt P61794); experiment: Antagonist activity at LPA1 in CD(SD)IGS rat urethra assessed as inhibition of LPA-induced urethra contraction at 1 uM pretreated for 30 mins prior to LPA addition followed by compound washout every 10 minutes for 2 times and subsequent LPA stimulation; assay type: functional; method in brief: as §3
Rattus norvegicus [22] = experiment: Inhibition of LPA-induced increase of intraurethral pressure in rat at 3 mg/kg, po measured after 1 hr relative to control; assay type: functional; method in brief: as §1
Rattus norvegicus [23] = experiment: Inhibition of LPA-induced increase of intraurethral pressure in rat at 3 mg/kg, po measured up to 12 hrs relative to control; assay type: functional; method in brief: as §1
Rattus norvegicus [24] = experiment: Inhibition of LPA-induced increase of intraurethral pressure in po dosed rat measured after 6 hrs; assay type: functional; method in brief: as §1

## COc1cc([C@@H](O)[C@@H](CC2Cc3ccccc3C2)Cn2ccc(CCC(=O)O)c2)cc(OC)c1C
[1]
  IC50: 0.086 µM
[2]
  half-life: 0.25 h
[3]
  half-life: 1.32 h
[4]
  clearance: 20.5 mL/min/kg
Canis familiaris [5]
  inhibition: Active
Rattus norvegicus [6]
  inhibition in vivo at 3 mg/kg: 47%
Canis familiaris [7]
  inhibition in vivo at 1 mg/kg: 30%
[8]
  Bmax: 974 cpm
[9]
  Bmax: 973 cpm
[10]
  Bmax: 942 cpm
[11]
  Bmax: 956 cpm
[12]; tested as the 3H-labelled form
  Bmax: 1030 cpm
[13]; tested as the 3H-labelled form
  Bmax: 942 cpm
[14]; tested as the 3H-labelled form
  Bmax: 1110 cpm
[15]
  IC50: 0.00016 µM
[16]
  IC50: 0.00019 µM

## COc1cc([C@@H](O)[C@@H](CCCc2ccccc2)Cn2ccc(CC(=O)O)n2)cc(OC)c1C
[1]
  IC50: 0.032 µM

## COc1cc([C@@H](O)[C@@H](CCCc2ccsc2)Cn2ccc(CCC(=O)O)c2)cc(OC)c1C
[1]
  IC50: 0.038 µM
[2]
  half-life: < 0.25 h
[3]
  half-life: 1.1 h
Rattus norvegicus [17]
  inhibition: inactive
Rattus norvegicus [18]
  inhibition in vivo at 3 mg/kg: 70%

## COc1cc([C@@H](O)[C@@H](CCCc2ccccc2)Cc2ccc(CC(=O)O)cc2)cc(OC)c1C
[1]
  IC50: 0.061 µM
Rattus norvegicus [19]
  inhibition: Dose-dependent effect
  ED50: 0.97 mg/kg
[20]
  inhibition: Active
[21]
  inhibition: Active

## COc1cc([C@@H](O)[C@@H](CCCc2ccsc2)Cn2ccc(CC(=O)O)c2)cc(OC)c1C
[1]
  IC50: 0.023 µM
[2]
  half-life: < 0.25 h
[3]
  half-life: 1 h
[4]
  clearance: 16.4 mL/min/kg
Rattus norvegicus [22]
  inhibition in vivo at 3 mg/kg: 75%
Rattus norvegicus [17]
  inhibition in vivo at 3 mg/kg: 23%

## COc1cc([C@@H](O)[C@@H](CCCc2ccccc2)Cn2ccc(CCC(=O)O)c2)cc(OC)c1C
[1]
  IC50: 0.022 µM

## COc1cc([C@@H](O)[C@@H](CCCc2ccccc2)Cn2cnc(CC(=O)O)c2)cc(OC)c1C
[1]
  IC50: 0.18 µM

## COc1cc(C(=O)N(C/C=C/c2ccccc2)Cc2ccc(CC(=O)O)cc2)cc(OC)c1C
[1]
  IC50: > 1 µM
[2]
  half-life: > 3.33 h
[3]
  half-life: 2.72 h

## COc1cc([C@@H](O)[C@@H](CCCc2cccs2)Cn2ccc(CC(=O)O)c2)cc(OC)c1C
[1]
  IC50: 0.029 µM
[2]
  half-life: < 0.25 h
[3]
  half-life: 1.37 h
Rattus norvegicus [17]
  inhibition: inactive
Rattus norvegicus [18]
  inhibition in vivo at 3 mg/kg: 70%

## COc1cc([C@@H](O)[C@@H](CCCc2cccs2)Cn2ccc(CCC(=O)O)c2)cc(OC)c1C
[1]
  IC50: 0.045 µM
[2]
  half-life: < 0.25 h
[3]
  half-life: 1.25 h
Rattus norvegicus [17]
  inhibition: inactive
Rattus norvegicus [18]
  inhibition in vivo at 3 mg/kg: 70%

## COc1cc(C(=O)N(CCCc2ccccc2)Cc2ccc(CC(=O)O)cc2)cc(OC)c1C
[20]
  inhibition: Active
[21]
  inhibition: inactive
[8]
  Bmax: 3420 cpm
[9]
  Bmax: 3560 cpm
[10]
  Bmax: 2450 cpm
[11]
  Bmax: 2740 cpm

## COc1cc([C@@H](O)[C@@H](CC2Cc3ccccc3C2)Cn2ccc(CC(=O)O)c2)cc(OC)c1C
[1]
  IC50: 0.061 µM
[2]
  half-life: 0.567 h
[3]
  half-life: 1.08 h
[4]
  clearance: 19.2 mL/min/kg
Canis familiaris [5]
  inhibition: Active
Rattus norvegicus [23]
  inhibition in vivo at 3 mg/kg: 52%

## COc1cc([C@@H](O)[C@@H](CCCc2ccccc2)Cn2nc(C)c(CC(=O)O)c2C)cc(OC)c1C
[1]
  IC50: 0.52 µM

## COc1cc([C@@H](O)[C@@H](CCCc2ccccc2)Cn2cc(CCC(=O)O)cn2)cc(OC)c1C
[1]
  IC50: 0.034 µM

## [3H]C(C(=O)O)C([3H])c1ccn(C[C@H](CC2Cc3ccccc3C2)[C@H](O)c2cc(OC)c(C)c(OC)c2)c1 (stereo not given in full)
[8]
  Kd: 0.00234 µM
[9]
  Kd: 0.00126 µM
[10]
  Kd: 0.00074 µM
[11]
  Kd: 0.00049 µM
[12]
  Kd: 0.0225 µM
[13]
  Kd: 0.00074 µM
[14]
  Kd: 0.00034 µM

## COc1cc([C@@H](O)[C@@H](CCCc2ccccc2)Cn2cc(CC(=O)O)cn2)cc(OC)c1C
[1]
  IC50: 0.03 µM

## COc1cc([C@@H](O)[C@@H](CCCc2ccccc2)Cn2ccc(C(=O)O)c2)cc(OC)c1C
[1]
  IC50: 0.12 µM

## COc1cc([C@@H](O)[C@@H](CCCc2ccccc2)Cn2ccc(CC(=O)O)c2)cc(OC)c1C
[1]
  IC50: 0.013 µM
[2]
  half-life: < 0.25 h
[3]
  half-life: 0.817 h
Rattus norvegicus [19]
  ED50: 0.6 mg/kg
Rattus norvegicus [24]
  inhibition (INH): 33%
[4]
  clearance: 50.1 mL/min/kg
Rattus norvegicus [22]
  inhibition: Active
Rattus norvegicus [17]
  inhibition in vivo at 3 mg/kg: 33%

## COc1cc([C@@H](O)[C@@H](CCCc2ccccc2)Cn2ccc(CCC(=O)O)n2)cc(OC)c1C
[1]
  IC50: 0.04 µM

## COc1cc(C(=O)C(CCCc2ccccc2)Cc2ccc(CC(=O)O)cc2)cc(OC)c1C (stereo not given)
[1]
  IC50: 0.46 µM

## [3H]C(CN(Cc1ccc(CC(=O)O)cc1)C(=O)c1cc(OC)c(C)c(OC)c1)C([3H])c1ccccc1 (stereo not given)
[8]
  Kd: 0.00812 µM
[9]
  Kd: 0.00654 µM
[10]
  Kd: 0.00596 µM
[11]
  Kd: 0.0102 µM
